Assay results taken from ChEMBL document CHEMBL1123840, “Synthesis and evaluation of melphalan-containing N,N-dialkylenkephalin analogues as irreversible antagonists of the delta opioid receptor” (J Med Chem, 1987).
“And” between values parts separate entries of the source, which are not always exact repeats. Equal entries are not always repeated. Square brackets hold non-standard residues; d marks the D form. Peptide text beside a SMILES is read from it. * marks the point of attachment. Tyr(Nα,Nα-Bn2) = O=C([C@H](Cc1ccc(O)cc1)N(Cc1ccccc1)Cc1ccccc1)*; Phe(4-N(CH2CH2Cl)2) = N[C@@H](Cc1ccc(N(CCCl)CCCl)cc1)C(=O)O; Tyr(Nα,Nα-allyl2) = C=CCN(CC=C)[C@@H](Cc1ccc(O)cc1)C(=O)*; Aib = CC(C)(N)C(=O)O

Columns and labels:
[1] = species on record: Cavia porcellus; assay: Reversible opioid agonist activity in the electrically stimulated guinea pig ileum(GPI) at 1 uM concentration (Exp 1); assay type: functional
[2] = molecular target: Mu-type opioid receptor (Cavia porcellus) (UniProt P97266); assay: Ratio of IC50 of […] (agonist) after 10 min of incubation along with compound (antagonist) and IC50 of agonist in absence of compound for mu opioid receptor at 1 uM in GPI assay; assay type: functional
Chain of Mu-type opioid receptor (Cavia porcellus) (P97266 whole entry): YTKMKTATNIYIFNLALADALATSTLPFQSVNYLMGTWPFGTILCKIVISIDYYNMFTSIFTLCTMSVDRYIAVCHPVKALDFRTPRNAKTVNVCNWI
Outline: (§1)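 Reversible antagonism was measured in electrically stimulated isolated tissue (MVD or GPI) with the antagonist present. Agonists were morphine (μ), ethylketazocine (κ) and DADLE (δ). The value is the agonist IC50 with antagonist divided by the IC50 without it, i.e. the fold rightward shift of the agonist dose-response curve. Mean ± SEM, n = 3 unless otherwise noted.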

[3] = molecular target: Delta-type opioid receptor (Mus musculus) (UniProt P32300); assay: Ratio of IC50 of DADLE (agonist) after 10 min of incubation along with compound (antagonist) and IC50 of agonist in the absence of compound for delta opioid receptor at 1 uM in MVD assay; assay type: functional; outline: as §1
Chain of Delta-type opioid receptor (Mus musculus) (P32300 whole entry): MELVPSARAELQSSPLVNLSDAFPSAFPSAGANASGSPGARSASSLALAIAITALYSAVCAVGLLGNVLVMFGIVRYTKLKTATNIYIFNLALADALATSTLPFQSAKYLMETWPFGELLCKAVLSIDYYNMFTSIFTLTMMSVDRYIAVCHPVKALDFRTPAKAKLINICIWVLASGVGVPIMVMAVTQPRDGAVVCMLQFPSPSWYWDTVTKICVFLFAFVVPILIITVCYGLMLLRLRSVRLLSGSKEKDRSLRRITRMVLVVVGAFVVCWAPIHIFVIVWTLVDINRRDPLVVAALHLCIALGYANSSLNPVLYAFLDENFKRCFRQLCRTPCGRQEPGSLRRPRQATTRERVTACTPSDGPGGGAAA

[4] = species on record: Mus musculus; assay: (§2) Reversible opioid agonist activity in the electrically stimulated mouse vas deferens(MVD) at 1 uM concentration; assay type: functional
[5] = molecular target: Mu-type opioid receptor (Homo sapiens) (UniProt P35372); assay: Ratio of IC50 of […] (agonist) after 10 min of incubation along with compound (antagonist) and IC50 of agonist in absence of compound for mu opioid receptor at 1 uM in MVD assay; assay type: functional; conditions: Mus musculus; outline: as §1
Chain of Mu-type opioid receptor (Homo sapiens) (P35372 whole entry): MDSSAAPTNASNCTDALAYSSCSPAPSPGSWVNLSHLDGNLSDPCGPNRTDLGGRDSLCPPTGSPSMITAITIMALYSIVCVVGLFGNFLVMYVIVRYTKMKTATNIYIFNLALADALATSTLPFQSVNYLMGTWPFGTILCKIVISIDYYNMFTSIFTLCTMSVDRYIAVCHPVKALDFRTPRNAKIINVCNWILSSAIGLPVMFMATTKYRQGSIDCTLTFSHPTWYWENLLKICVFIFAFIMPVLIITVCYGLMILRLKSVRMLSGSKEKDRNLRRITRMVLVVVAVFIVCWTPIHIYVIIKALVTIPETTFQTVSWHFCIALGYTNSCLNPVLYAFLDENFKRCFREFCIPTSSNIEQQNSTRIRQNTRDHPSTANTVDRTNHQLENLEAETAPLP

[6] = molecular target: Kappa-type opioid receptor (Cavia porcellus) (UniProt P41144); assay: Ratio of IC50 of ethylketazocine (agonist) after 10 min of incubation along with compound (antagonist) and IC50 of agonist in absence of compound for kappa opioid receptor at 1 uM in GPI assay; assay type: functional; outline: as §1
Chain of Kappa-type opioid receptor (Cavia porcellus) (P41144 whole entry): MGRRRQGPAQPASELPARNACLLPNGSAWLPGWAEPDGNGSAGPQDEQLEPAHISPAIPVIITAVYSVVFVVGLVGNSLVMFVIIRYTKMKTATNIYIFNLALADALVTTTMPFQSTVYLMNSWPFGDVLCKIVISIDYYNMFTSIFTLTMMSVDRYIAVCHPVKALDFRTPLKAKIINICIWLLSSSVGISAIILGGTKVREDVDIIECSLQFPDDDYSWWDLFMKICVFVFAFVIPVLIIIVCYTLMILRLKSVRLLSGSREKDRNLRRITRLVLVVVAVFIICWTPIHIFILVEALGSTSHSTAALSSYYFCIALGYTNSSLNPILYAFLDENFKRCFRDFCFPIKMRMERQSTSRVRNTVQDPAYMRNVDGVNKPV

[7] = molecular target: Mu-type opioid receptor (Mus musculus) (UniProt P42866); assay: Ratio of IC50 of […] (agonist) after 10 min of incubation along with compound (antagonist) and IC50 of agonist in absence of compound for Opioid receptor mu 1 at 1 uM in MVD assay; assay type: functional; outline: as §1
Chain of Mu-type opioid receptor (Mus musculus) (P42866 whole entry): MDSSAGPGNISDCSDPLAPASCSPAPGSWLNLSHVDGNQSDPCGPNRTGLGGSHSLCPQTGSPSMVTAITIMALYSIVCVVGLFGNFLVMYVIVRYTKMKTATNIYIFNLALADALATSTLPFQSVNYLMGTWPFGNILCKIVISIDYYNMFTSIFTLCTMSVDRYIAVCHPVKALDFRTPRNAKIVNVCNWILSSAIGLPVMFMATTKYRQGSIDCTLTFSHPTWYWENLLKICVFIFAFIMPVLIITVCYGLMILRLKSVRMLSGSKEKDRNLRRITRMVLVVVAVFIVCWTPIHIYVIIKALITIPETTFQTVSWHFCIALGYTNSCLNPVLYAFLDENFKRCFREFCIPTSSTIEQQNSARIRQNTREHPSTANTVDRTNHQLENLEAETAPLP

[8] = molecular target: Kappa-type opioid receptor (Cavia porcellus) (UniProt P41144); assay: Ratio of IC50 of ethylketazocine (agonist) after 10 min of incubation along with compound (antagonist) and IC50 of agonist in absence of compound for Opioid receptor kappa 1 at 1 uM in GPI assay (Exp 2); assay type: functional; outline: as §1
[9] = species on record: Mus musculus; assay: Ratio of IC50 of DADLE (agonist) exposed to the compound for 10 min and then washed 30 times to Ratio of IC50 of morphine (agonist) prior to exposure to compound; assay type: functional
Outline: (§3)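 Irreversible antagonism was measured in isolated tissue. The tissue was exposed to the compound for 10 min (30 min in some cases), then washed 30 times with fresh buffer to remove non-covalently bound ligand. Agonist IC50 was then redetermined. The ratio is this post-wash IC50 over the agonist IC50 in the same tissue before exposure. Mean ± SEM, n = 3 unless otherwise noted.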

[10] = molecular target: Mu-type opioid receptor (Cavia porcellus) (UniProt P97266); assay: Ratio of IC50 of […] (agonist) after 10 min of incubation along with compound (antagonist) and IC50 of agonist in absence of compound for Opioid receptor mu 1 at 1 uM in GPI assay (exp 1); assay type: functional; outline: as §1
[11] = molecular target: Delta-type opioid receptor (Mus musculus) (UniProt P32300); assay: Ratio of IC50 of DADLE (agonist) after 10 min of incubation along with compound (antagonist) and IC50 of agonist in the absence of compound for Opioid receptor delta 1 at 10 uM in MVD assay; assay type: functional; outline: as §1
[12] = molecular target: Delta-type opioid receptor (Mus musculus) (UniProt P32300); assay: Ratio of IC50 of DADLE (agonist) after 10 min of incubation along with compound (antagonist) and IC50 of agonist in the absence of compound for Opioid receptor delta 1 at 1 uM in MVD assay; assay type: functional; outline: as §1
[13] = molecular target: Kappa-type opioid receptor (Cavia porcellus) (UniProt P41144); assay: Ratio of IC50 of ethylketazocine (agonist) after 10 min of incubation along with compound (antagonist) and IC50 of agonist in absence of compound for Opioid receptor kappa 1 at 1 uM in GPI assay (Exp 1); assay type: functional; outline: as §1
[14] = molecular target: T1, Opioid receptors; mu/kappa/delta (Homo sapiens) (UniProt P41145+P41143+P35372); assay: Reversible opioid agonist activity in the electrically stimulated guinea pig ileum(GPI) at 1 uM concentration (exp 1); assay type: functional, tissue-based; conditions: Cavia porcellus, target entry is the homologue from another species
T1 sequence (P35372 whole entry, looked up): as the sequence (P35372 whole entry) above
T1 sequence (P41143 whole entry, looked up): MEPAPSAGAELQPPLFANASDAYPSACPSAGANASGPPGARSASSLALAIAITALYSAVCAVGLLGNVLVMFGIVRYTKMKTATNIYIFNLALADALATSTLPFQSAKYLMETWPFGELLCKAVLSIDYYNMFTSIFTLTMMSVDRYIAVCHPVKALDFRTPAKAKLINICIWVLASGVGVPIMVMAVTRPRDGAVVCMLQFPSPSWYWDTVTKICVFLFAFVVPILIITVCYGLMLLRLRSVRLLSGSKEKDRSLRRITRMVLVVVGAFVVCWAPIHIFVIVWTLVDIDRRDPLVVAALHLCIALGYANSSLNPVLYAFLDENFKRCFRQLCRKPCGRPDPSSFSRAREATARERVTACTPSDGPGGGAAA
T1 sequence (P41145 whole entry, looked up): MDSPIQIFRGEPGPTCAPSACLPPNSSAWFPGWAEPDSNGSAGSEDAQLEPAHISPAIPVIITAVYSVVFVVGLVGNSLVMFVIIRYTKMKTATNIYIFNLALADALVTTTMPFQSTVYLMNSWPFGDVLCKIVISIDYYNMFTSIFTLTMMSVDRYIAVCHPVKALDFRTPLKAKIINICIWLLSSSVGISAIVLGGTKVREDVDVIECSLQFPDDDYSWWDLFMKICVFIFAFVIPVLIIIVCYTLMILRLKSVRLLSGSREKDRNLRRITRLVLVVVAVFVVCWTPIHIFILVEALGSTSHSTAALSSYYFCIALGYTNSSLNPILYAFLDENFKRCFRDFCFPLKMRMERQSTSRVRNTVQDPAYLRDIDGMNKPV

[15] = molecular target: T2, Opioid receptor (Mus musculus) (UniProt P42866+P32300+P33534); assay: as §2; assay type: functional
T2 sequence (P32300 whole entry, looked up): as the sequence (P32300 whole entry) above
T2 sequence (P33534 whole entry, looked up): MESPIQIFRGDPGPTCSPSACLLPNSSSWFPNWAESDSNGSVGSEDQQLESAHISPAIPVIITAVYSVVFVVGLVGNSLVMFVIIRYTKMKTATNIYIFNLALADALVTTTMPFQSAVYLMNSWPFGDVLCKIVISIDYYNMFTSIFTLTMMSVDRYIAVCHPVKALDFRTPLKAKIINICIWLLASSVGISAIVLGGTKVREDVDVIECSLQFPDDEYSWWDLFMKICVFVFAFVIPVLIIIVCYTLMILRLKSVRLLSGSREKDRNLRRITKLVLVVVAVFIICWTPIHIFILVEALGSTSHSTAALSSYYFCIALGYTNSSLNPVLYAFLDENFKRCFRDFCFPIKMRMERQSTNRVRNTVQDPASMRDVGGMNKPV
T2 sequence (P42866 whole entry, looked up): as the sequence (P42866 whole entry) above

[16] = molecular target: T2, Opioid receptor (Mus musculus); assay: Reversible opioid agonist activity in the electrically stimulated mouse vas deferens(MVD) at 10 uM of concentration; assay type: functional
[17] = molecular target: T1, Opioid receptors; mu/kappa/delta (Homo sapiens); assay: Reversible opioid agonist activity in the electrically stimulated guinea pig ileum(GPI) at 1 uM concentration (exp 2); assay type: functional, tissue-based; conditions: Cavia porcellus, target entry is the homologue from another species
[18] = species on record: Mus musculus; assay: Ratio of IC50 of morphine (agonist) expossed to the compound for 10 min and then washed 30 times to Ratio of IC50 of morphine (agonist) prior to exposure to compound; assay type: functional; outline: as §3
[19] = molecular target: Mu-type opioid receptor (Cavia porcellus) (UniProt P97266); assay: Ratio of IC50 of […] (agonist) after 10 min of incubation along with compound (antagonist) and IC50 of agonist in absence of compound for Opioid receptor mu 1 at 1 uM in GPI assay (exp 2); assay type: functional; outline: as §1
[20] = molecular target: Delta-type opioid receptor (Mus musculus) (UniProt P32300); conditions: 10 uM
[21] = molecular target: Delta-type opioid receptor (Homo sapiens) (UniProt P41143); conditions: Cavia porcellus; 1 uM
Chain of Delta-type opioid receptor (Homo sapiens) (P41143 whole entry): as the sequence (P41143 whole entry, looked up) above

[22] = molecular target: Kappa-type opioid receptor (Cavia porcellus) (UniProt P41144); assay: Ratio of IC50 of ethylketazocine (agonist) after 10 min of incubation along with compound (antagonist) and IC50 of agonist in absence of compound for kappa opioid receptor at 1 uM in GPI assay (Exp 1); assay type: functional; outline: as §1
[23] = molecular target: Kappa-type opioid receptor (Cavia porcellus) (UniProt P41144); conditions: 1 uM
[24] = molecular target: Delta-type opioid receptor (Homo sapiens) (UniProt P41143); conditions: Cavia porcellus; 1 uM; remark: listed apart in the source
[25] = species on record: Cavia porcellus; assay: Reversible opioid agonist activity in the electrically stimulated guinea pig ileum(GPI) at 1 uM concentration (Exp 2)
[26] = molecular target: Delta-type opioid receptor (Homo sapiens) (UniProt P41143); conditions: Cavia porcellus; 1 uM; remark: listed apart in the source
[27] = molecular target: Mu-type opioid receptor (Cavia porcellus) (UniProt P97266); assay: Ratio of IC50 of […] (agonist) after 10 min of incubation along with compound (antagonist) and IC50 of agonist in absence of compound for mu opioid receptor at 1 uM in GPI assay (Exp 2); assay type: functional; outline: as §1
[28] = molecular target: Mu-type opioid receptor (Cavia porcellus) (UniProt P97266); conditions: 1 uM

Structure (SMILES): CC(C)C[C@H](NC(=O)[C@H](Cc1ccc(N(CCCl)CCCl)cc1)NC(=O)C(C)(C)NC(=O)C(C)(C)NC(=O)[C@H](Cc1ccc(O)cc1)N(Cc1ccccc1)Cc1ccccc1)C(=O)O ({Tyr(Nα,Nα-Bn2)}-[Aib][Aib][Phe(4-N(CH2CH2Cl)2)]L-OH)
- Inhibition [1]: 12.5%
- inhibition at 1 µM ([1]; Cavia porcellus, Ileum): 9.4%
- IC50 ratio [2]: 0.4 and 1
- IC50 ratio [3]: 1.2
- inhibition at 1 µM [4]: 22.5%
- IC50 ratio [5]: 1
- IC50 ratio [6]: 0.2 and 0.3

Structure (SMILES): C=CCN(CC=C)[C@@H](Cc1ccc(O)cc1)C(=O)NC(C)(C)C(=O)NC(C)(C)C(=O)N[C@@H](Cc1ccc(N(CCCl)CCCl)cc1)C(=O)N[C@@H](CC(C)C)C(=O)O ({Tyr(Nα,Nα-allyl2)}-[Aib][Aib][Phe(4-N(CH2CH2Cl)2)]L-OH)
- IC50 ratio [7]: 2.2
- IC50 ratio [8]: 0.6
- IC50 ratio [9]: 2.9
- IC50 ratio [10]: 0.6
- IC50 ratio [11]: 19.4
- IC50 ratio [12]: 5
- IC50 ratio [13]: 0.3
- inhibition [14]: 8.1%
- inhibition [15]: 20.6%
- inhibition [16]: 16.8%
- inhibition [17]: 14.7%
- IC50 ratio [18]: 3
- IC50 ratio [19]: 1

Structure (SMILES): CC(C)C[C@H](NC(=O)[C@H](Cc1ccccc1)NC(=O)CNC(=O)CNC(=O)[C@H](Cc1ccc(O)cc1)N(Cc1ccccc1)Cc1ccccc1)C(=O)O ({Tyr(Nα,Nα-Bn2)}-GGFL-OH)
- IC50 ratio [20]: 96.9
- IC50 ratio [21]: 2.5
- IC50 ratio [22]: 1
- IC50 ratio [23]: 1
- inhibition at 1 µM [1]: 1.9%
- IC50 ratio [3]: 6.6
- IC50 ratio [24]: 1.2
- inhibition at 1 µM [25]: 2.9%
- inhibition at 1 µM [4]: 11.4%
- IC50 ratio [18]: 1
- IC50 ratio [5]: 0.6
- IC50 ratio [26]: 0.8

Structure (SMILES): C=CCN(CC=C)[C@@H](Cc1ccc(O)cc1)C(=O)NCC(=O)NCC(=O)N[C@@H](Cc1ccccc1)C(=O)N[C@@H](CC(C)C)C(=O)O ({Tyr(Nα,Nα-allyl2)}-GGFL-OH)
- IC50 ratio [22]: 0.6
- IC50 ratio [23]: 1.1
- inhibition at 1 µM ([1]; Cavia porcellus, Ileum): -6.7%
- IC50 ratio [27]: 1.1
- IC50 ratio [3]: 2.7
- IC50 ratio [28]: 0.8
- inhibition at 1 µM [25]: 0%
- inhibition at 1 µM [4]: 10%
- IC50 ratio [5]: 0.8
